KCNK9 inh: blocks the human KCNK9 two-pore domain potassium channel; Q9NPC2; HEK293 KCNK9, FluxOR thallium flux fluorescence; hits give low values; B-score at 10 µM; 1.2% of 310,000 active; AID 488922;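 active means ratio B-score over 3 SD below the library mean, with starting fluorescence within 5 SD of its mean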;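 further: negative B-score means less thallium flux so channel inhibition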
hERG rescue: hERG (human) protection from proarrhythmic block; Q12809; CHO-hERG, FluxOR thallium flux, dofetilide IC70 present; activation (rescue from dofetilide block), less the hit threshold, % at 10 µM; 0.51% of 310,000 active;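 active means activation above the mean of controls blocked by dofetilide plus 5 SD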;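 further: thallium influx through hERG after potassium depolarization seen as dye fluorescence rise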
Target sequence (Q12809 whole entry, looked up): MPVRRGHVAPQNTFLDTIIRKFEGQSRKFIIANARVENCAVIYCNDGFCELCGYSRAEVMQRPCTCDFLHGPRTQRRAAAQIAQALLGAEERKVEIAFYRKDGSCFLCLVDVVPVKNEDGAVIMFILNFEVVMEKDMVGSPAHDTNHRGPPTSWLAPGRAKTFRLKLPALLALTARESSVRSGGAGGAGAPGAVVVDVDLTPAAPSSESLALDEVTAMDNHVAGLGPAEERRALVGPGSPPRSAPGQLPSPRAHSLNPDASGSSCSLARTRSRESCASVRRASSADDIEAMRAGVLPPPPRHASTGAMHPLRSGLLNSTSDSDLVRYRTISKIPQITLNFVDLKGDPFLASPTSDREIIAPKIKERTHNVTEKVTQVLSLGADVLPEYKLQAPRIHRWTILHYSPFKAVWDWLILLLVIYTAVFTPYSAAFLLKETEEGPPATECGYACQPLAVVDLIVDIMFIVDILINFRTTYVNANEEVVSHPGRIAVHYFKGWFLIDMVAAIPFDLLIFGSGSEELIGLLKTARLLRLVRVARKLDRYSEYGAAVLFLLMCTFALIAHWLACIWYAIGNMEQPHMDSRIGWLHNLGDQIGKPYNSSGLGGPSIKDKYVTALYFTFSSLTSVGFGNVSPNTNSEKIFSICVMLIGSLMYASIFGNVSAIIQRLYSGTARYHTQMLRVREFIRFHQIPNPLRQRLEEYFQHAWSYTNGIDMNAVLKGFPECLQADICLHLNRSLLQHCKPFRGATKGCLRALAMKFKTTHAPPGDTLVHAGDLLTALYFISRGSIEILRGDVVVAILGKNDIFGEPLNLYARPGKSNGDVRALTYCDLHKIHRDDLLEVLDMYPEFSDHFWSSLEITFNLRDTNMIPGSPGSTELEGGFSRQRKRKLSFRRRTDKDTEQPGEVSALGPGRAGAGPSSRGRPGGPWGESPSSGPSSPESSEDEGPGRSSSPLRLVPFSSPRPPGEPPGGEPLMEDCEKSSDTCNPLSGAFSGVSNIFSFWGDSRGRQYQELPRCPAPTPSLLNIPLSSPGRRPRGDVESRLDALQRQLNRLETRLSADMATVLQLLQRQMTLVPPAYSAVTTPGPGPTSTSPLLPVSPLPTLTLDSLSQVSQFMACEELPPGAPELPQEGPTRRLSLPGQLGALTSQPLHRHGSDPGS
KCNQ1 block: inhibitors of human KCNQ1 potassium channel. P51787. CHO-K1 KCNQ1, FluxOR thallium flux fluorescence; hits give high values. B-score at 10 µM. 1.3% of 310,000 active;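 active means compounds whose thallium flux B-score, printed positive for inhibition, exceeds three library SD while starting fluorescence stays within three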;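 further: channel opened by potassium depolarization with thallium stimulus after 20 min compound exposure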
KCNQ1 pot: human KCNQ1 channel potentiation or activation | P51787 | 0.35% of 310,000 active | CHO-K1 KCNQ1, thallium flux FluxOR fluorescence; hits give high values | AID 2648 | B-score at 10 µM;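 active means fluorescence ratio B-score, a plate-corrected score, at least three library SD, with initial intensity B-score within 5 SD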
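Medium – assay buffer, equal DMSO in all wells · Material – CHO-K1 cell line with stable KCNQ1 potassium channel expression · Signal – kinetic FluxOR thallium fluorescence, 10-s 1-Hz baseline, 110-s post-stimulus read · Compound – single concentration per compound, DMSO matched to controls · Schedule – 37 °C overnight plating, 90-min dark dye load, 20-min compound pretreatment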
KCNK3 block: human KCNK3 channel inhibition, primary screen | O14649 | CHO-KCNK3 thallium flux, FluxOR fluorescence; hits give low values | B-score at 10 µM | 0.84% of 340,000 active | AID 602410;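 active means B-score under library mean minus 4 SD, starting fluorescence ratio at most library mean plus 5 SD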;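 further: more negative B-score means stronger inhibition of thallium flux through KCNK3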
KCNK9 block conf: confirmation of human KCNK9 potassium channel inhibitors; shares compounds with KCNK9 inh; HEK293 KCNK9 cells, FluxOR thallium flux fluorescence; inhibition, % at 10 µM; 43% of 4,900 active; AID 492992;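 active means thallium signal inhibited by more than 5 SD of the compound-free buffer control wells, on both duplicate plates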
Kir21 sel: tests whether KCNK9 modulators also affect mouse Kir2.1 | shares compounds with KCNK9 inh | Kir2.1 cells, FluxOR thallium flux fluorescence | inhibition, % at 10 µM | 4% of 4,900 active;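 active means thallium signal drop more than 5 SD beyond the mean of the no-compound control wells, seen in both duplicate plates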;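 further: signal is fluorescence rise after thallium addition divided by baseline fluorescence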
HEK293 Tl ctr: second counter-screen for KCNK9 modulators: effect in non-induced cells; non-induced KCNK9-HEK293, FluxOR thallium flux; inhibition, % at 10 µM; 40% of 4,900 active; shares compounds with KCNK9 inh;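 active means thallium signal drop beyond 5 SD of the untreated control mean, on both duplicate plates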
Hits are given with their value. An excerpt weighted towards active compounds, which were near 3.1% of everything screened.

`CCOc1ccccc1CN1CCNC(=O)C1CC(=O)N(C)C1CCOCC1` (centres undefined) gave KCNK9 inh inactive, hERG rescue inactive, KCNQ1 block inactive, KCNQ1 pot inactive and KCNK3 block inactive.
`CC(C)=CC(=O)OCC(=O)Nc1ccc(SC(F)F)cc1` gave KCNK9 inh inactive, hERG rescue inactive, KCNQ1 block inactive, KCNQ1 pot inactive and KCNK3 block inactive.
For NS(=O)(=O)c1cccc(NC(=O)COC(=O)Cc2n[nH]c(=O)c3ccccc23)c1 the results were KCNK3 block inactive.
Screening CCNCC(=O)N1c2ccccc2CCc2ccc(NC(=O)OCC)cc21 returned KCNK9 inh -11, hERG rescue inactive, KCNQ1 block inactive, KCNQ1 pot inactive, KCNK3 block inactive, KCNK9 block conf 54%, Kir21 sel inactive and HEK293 Tl ctr 34%.
`Cc1c(CCC(=O)N[C@@H](C)C(=O)O)c(=O)oc2cc3occ(-c4ccccc4)c3cc12` gave KCNK9 inh inactive, hERG rescue inactive, KCNQ1 block inactive, KCNQ1 pot inactive and KCNK3 block inactive.
`COc1cccc(C(=O)N2CCN(C3CCN(Cc4ccccc4)CC3)CC2)c1OC` gave KCNK9 inh inactive, hERG rescue inactive, KCNQ1 block inactive, KCNQ1 pot inactive and KCNK3 block inactive.
`Cc1ccc(Sc2nc(-c3ccccc3)nnc2C(F)(F)F)cc1` gave KCNK9 inh inactive, hERG rescue inactive, KCNQ1 block inactive, KCNQ1 pot inactive, KCNK3 block inactive, KCNK9 block conf inactive, Kir21 sel inactive and HEK293 Tl ctr inactive.
COc1ccc(-c2csc(N3CCN(S(=O)(=O)c4ccc5c(c4)NC(=O)CO5)CC3)n2)cc1 was read as KCNK9 inh inactive, hERG rescue inactive, KCNQ1 block inactive, KCNQ1 pot inactive and KCNK3 block inactive.
`CCOc1ccc(N2C(=O)Nc3ccccc3C2(O)C(=O)N2CCN(c3ccccn3)CC2)cc1` (centres undefined) gave KCNK9 inh inactive, hERG rescue inactive, KCNQ1 block inactive, KCNQ1 pot inactive and KCNK3 block inactive.
CC(C)N1C(=S)SC(C)(C)C1n1oc(=O)n(-c2cccc(Cl)c2)c1=O (centres undefined) was read as KCNK9 inh inactive, hERG rescue inactive, KCNQ1 block inactive, KCNQ1 pot inactive and KCNK3 block inactive.
For COC(=O)CCC(NS(=O)(=O)OCC(Cl)(Cl)Cl)c1ccccc1 (centres undefined) the results were KCNK9 inh inactive, hERG rescue inactive, KCNQ1 block inactive, KCNQ1 pot inactive and KCNK3 block inactive.
`COc1ccccc1/C=C/C=N/N1CCN(Cc2ccc(Cl)cc2)CC1` gave KCNK9 inh inactive, hERG rescue inactive, KCNQ1 block inactive, KCNQ1 pot inactive, KCNK3 block inactive, KCNK9 block conf inactive, Kir21 sel inactive and HEK293 Tl ctr inactive.
Screening Cc1cccn2c(=O)c3cc(C#N)c(=NC(=O)c4ccco4)n(Cc4ccco4)c3nc12 returned KCNK9 inh inactive, hERG rescue inactive, KCNQ1 block inactive, KCNQ1 pot inactive and KCNK3 block inactive.
For N#CCC(=O)Nc1ccc(C(=O)N2CCN(c3ccccn3)CC2)cc1 the results were KCNK9 inh inactive, hERG rescue inactive, KCNQ1 block inactive, KCNQ1 pot inactive and KCNK3 block inactive.
COc1ccccc1/C=C/C=N\N1CCN(Cc2ccccc2Cl)CC1 was read as KCNK9 inh inactive, hERG rescue inactive, KCNQ1 block inactive, KCNQ1 pot inactive, KCNK3 block inactive, KCNK9 block conf inactive, Kir21 sel inactive and HEK293 Tl ctr inactive.
Screening Cc1ccc(SCC2(O)CCN(S(=O)(=O)c3ccc(Cl)cc3)CC2)cc1 returned KCNK9 inh inactive, hERG rescue inactive, KCNQ1 block inactive, KCNQ1 pot 80, KCNK3 block inactive, KCNK9 block conf inactive, Kir21 sel inactive and HEK293 Tl ctr inactive.
COc1ccc(C=O)c2[nH]c3c(Cl)ncnc3c12 was read as KCNK9 inh inactive, hERG rescue inactive, KCNQ1 block inactive, KCNQ1 pot inactive and KCNK3 block inactive.
Screening CCOC(=O)[C@@H]1[C@H]2COc3ccccc3[C@H]2N2C(=O)N(c3ccc(C(F)(F)F)cc3)C(=O)[C@]12C returned KCNK9 inh -8.6, hERG rescue inactive, KCNQ1 block inactive, KCNQ1 pot inactive, KCNK3 block inactive, KCNK9 block conf 52%, Kir21 sel inactive and HEK293 Tl ctr 34%.
CCOC(=O)Cn1c(=O)cc(C)c2cccc(C)c21 was read as KCNK9 inh inactive, hERG rescue inactive, KCNQ1 block inactive, KCNQ1 pot inactive, KCNK3 block inactive, KCNK9 block conf inactive, Kir21 sel inactive and HEK293 Tl ctr inactive.
`CCC(NC(=O)c1cccc(Cn2nc(C)c([N+](=O)[O-])c2C)c1)c1ccc(C(C)C)cc1` (centres undefined) gave KCNK9 inh inactive, hERG rescue inactive, KCNQ1 block inactive, KCNQ1 pot inactive, KCNK3 block inactive, KCNK9 block conf inactive, Kir21 sel inactive and HEK293 Tl ctr inactive.
For Cc1cc(=O)[nH]c(SCC(=O)c2c(N)n(C)c(=O)n(C)c2=O)n1 the results were KCNK9 inh inactive, hERG rescue inactive, KCNQ1 block inactive, KCNQ1 pot inactive and KCNK3 block inactive.
Cc1cc(C)cc(NC(=O)CN2CCc3cc4c(cc3C2C)OCCCO4)c1 (centres undefined) was read as KCNK9 inh inactive, hERG rescue inactive, KCNQ1 block inactive, KCNQ1 pot inactive, KCNK3 block inactive, KCNK9 block conf inactive, Kir21 sel inactive and HEK293 Tl ctr inactive.
For O=C(COc1ccccc1C(=O)Nc1ccccc1)c1ccc(F)cc1 the results were KCNK9 inh inactive, hERG rescue inactive, KCNQ1 block inactive, KCNQ1 pot inactive and KCNK3 block inactive.
COC(=O)c1c(NC(=O)Cc2ccccc2)sc(C)c1C was read as KCNK9 inh inactive, hERG rescue inactive, KCNQ1 block inactive, KCNQ1 pot inactive and KCNK3 block inactive.
`CSCCC(C(=O)OCC(=O)c1ccc(C)c(C)c1)N1C(=O)c2cc(Cl)c(Cl)cc2C1=O` (centres undefined) gave KCNK9 inh inactive, hERG rescue inactive, KCNQ1 block inactive, KCNQ1 pot inactive, KCNK3 block inactive, KCNK9 block conf inactive, Kir21 sel inactive and HEK293 Tl ctr inactive.
`Cc1noc(C)c1S(=O)(=O)Nc1ccc(C(=O)N2CCC(C)CC2)cc1` gave KCNK9 inh inactive, hERG rescue inactive, KCNQ1 block inactive and KCNQ1 pot inactive.
Screening COc1ccc(OC)c(CCNC(=O)c2ccc3c(c2)N(Cc2ccc(F)cc2)CCS3)c1 returned KCNK9 inh -11, hERG rescue inactive, KCNQ1 block 7, KCNQ1 pot inactive, KCNK3 block -10, KCNK9 block conf 69%, Kir21 sel inactive and HEK293 Tl ctr 32%.

From PubChem
